Assay results from different studies.
Each line is one published result; the experiments were not run side by side.
Cell line: K562
Observed: cell growth or viability

CCCON(Cc1ccc(C(=O)NO)cc1)C(=O)Nc1ccc(N(C)C)cc1  IC50 (ATP luminescence; 72 h): 7680 nM
Cc1c(O)c(=O)ccn1CCO  IC50 (MTT; 72 h): ≥ 100000 nM
CC(C)[C@H](N)C(=O)N1CCC[C@H]1B(O)O  IC50 (ATP luminescence; 48 h): > 60000 nM
O=C1CCCCC1C1C2C=CC=CC1C(CCCCOC1CCCCO1)=C2 (centres unmarked)  IC50 (flow cytometry): 27 nM
CC(=O)O[C@H](C)C(=O)CCCCCCC(=O)Nc1ccccc1  IC50 (thymidine uptake): > 100000 nM
CC(C)(C)SCCCC1=CC2C=CC=CC1C2C1CCCCC1=O (centres unmarked)  IC50 (flow cytometry): 28 nM
C[C@@H](O)C(=O)CCCCCCC(=O)Nc1ccccc1  IC50 (thymidine uptake): 62500 nM
c1ccc(-c2n[nH]cc2-c2ccnc(-c3ccc(OCCn4ccnc4)cc3)c2)nc1  IC50 (XTT; 72 h): 20000 nM
CN1c2ccccc2C(=O)N2[C@H](C(=O)Nc3ccc(/C=C/C(=O)NO)cc3)Cc3c([nH]c4ccccc34)[C@@H]12  IC50: 1000 nM
O=C1CCCCC1C1C2C=CC=CC1C(CCN1C(=O)c3ccccc3C1=O)=C2 (centres unmarked)  IC50 (flow cytometry): 11 nM
N[C@@H](CC(=O)N1CCN(C(c2ccc(F)cc2)c2ccc(F)cc2)CC1)C(=O)N1Cc2ccccc2C1  IC50 (ATP luminescence; 48 h): 40800 nM
COc1cc(Nc2nccc(-c3cnn4nc(OC)ccc34)n2)cc(C(F)(F)F)c1  IC50 (ATP luminescence): 260 nM
CCCON(Cc1ccc(C(=O)NO)cc1)C(=O)Nc1ccccc1  IC50 (ATP luminescence; 72 h): 1770 nM
CCCCCC/C=C1\CC2C=CC=CC1C2C1CCCCC1=O (centres unmarked)  IC50 (flow cytometry): 17 nM
C#CCSc1nc(Sc2nnnn2-c2ccccc2)c2nnn(Cc3ccc(OC)cc3)c2n1  IC50 (MTS; 6 days): 7240 nM
CC(=O)OCCC1=CC2C=CC=CC1C2C1CCCCC1=O (centres unmarked)  IC50 (flow cytometry): 39 nM
O=C1NCCc2[nH]c(-c3ccncc3)cc21  IC50: > 10000 nM
